# Results reported in ChEMBL document CHEMBL3425469, “Discovery of imidazo[2,1-b]thiazole HCV NS4B inhibitors exhibiting synergistic effect with other direct-acting antiviral agents” (J Med Chem, 2015).
# Tests used:
# Hepatitis C virus [1] = assay: Antiviral activity against Hepatitis C virus genotype 1b Con 1 infected in human HuH7 cells at 5 nM after 72 hrs by luciferase assay in presence of 15 uM clemizole; format: functional, Hepacivirus hominis, Huh-7
# Procedure, shortened: (§1)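 Huh-7 cells stably carrying a GT1b Con1 bicistronic luciferase replicon, seeded at 8000 cells/well. The test compound and the partner DAA are dosed orthogonally at various concentrations, final 0.5% DMSO, then incubated 72 h at 37°C. Bright-Glo luciferase read-out gives replicon inhibition as % of untreated control. Cytotoxicity is checked in parallel by CellTiter-Fluor. CI and DRI are derived by the Chou–Talalay median-effect method.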
# Hepatitis C virus [2] = assay: Antiviral activity against Hepatitis C virus genotype 1b Con 1 infected in human HuH7 cells at 10 nM after 72 hrs by luciferase assay in presence of 12.5 uM clemizole; format: functional, Hepacivirus hominis, Huh-7
# Procedure, shortened: (§2)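 Stable Con1 GT1b bicistronic luciferase replicon in Huh-7 cells, 8000 cells/well. Test compound and a marketed DAA or clemizole added alone or together at varied concentrations, 0.5% DMSO final. 72 h at 37°C, then luciferase read with Bright-Glo. Inhibition expressed as % of untreated control, with cytotoxicity run in parallel. CI and DRI derived by the Chou–Talalay median-effect method.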
# Hepatitis C virus [3] = assay: Antiviral activity against Hepatitis C virus genotype 1b Con 1 infected in human HuH7 cells at 160 nM after 72 hrs by luciferase assay in presence of 0.02 nM daclatasvir; format: functional, Hepacivirus hominis, Huh-7; procedure, shortened: as §2
# Hepatitis C virus [4] = assay: Antiviral activity against Hepatitis C virus genotype 1b harboring A156T NS3/4A mutation transfected in human HuH7 cells after 72 hrs by luciferase assay; format: functional, cell-based, Hepacivirus hominis; details: Huh-7, 72 h
# Procedure, shortened: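 Huh-7 cells were transiently electroporated with genotype 1b replicon RNA carrying the specified mutation and plated at 10000 cells/well. Compounds were added at 0.5% DMSO final for 72 h at 37°C. Read-out was Bright-Glo luciferase. EC50 is the mean of two independent runs within 2-fold of each other. A reference drug EC50 was measured alongside each mutant replicon to validate it.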
# Hepatitis C virus [5] = assay: Antiviral activity against Hepatitis C virus genotype 1b Con 1 infected in human HuH7 cells at 2.5 nM after 72 hrs by luciferase assay in presence of 0.08 nM daclatasvir; format: functional, Hepacivirus hominis, Huh-7; procedure, shortened: as §2
# Hepatitis C virus [6] = assay: Antiviral activity against Hepatitis C virus genotype 1b Con 1 infected in human HuH7 cells at 10 nM after 72 hrs by luciferase assay in presence of 240 nM sofobuvir; format: functional, Hepacivirus hominis, Huh-7; procedure, shortened: as §2
# Hepatitis C virus [7] = assay: Antiviral activity against Hepatitis C virus genotype 1b Con 1 infected in human HuH7 cells at 160 nM after 72 hrs by luciferase assay in presence of 0.16 nM daclatasvir; format: functional, Hepacivirus hominis, Huh-7; procedure, shortened: as §2
# Hepatitis C virus [8] = assay: Antiviral activity against Hepatitis C virus genotype 1b Con 1 infected in human HuH7 cells at 40 nM after 72 hrs by luciferase assay in presence of 12.5 uM clemizole; format: functional, Hepacivirus hominis, Huh-7; procedure, shortened: as §1
# Hepatitis C virus [9] = assay: Antiviral activity against Hepatitis C virus genotype 1b Con 1 infected in human HuH7 cells at 20 nM after 72 hrs by luciferase assay in presence of 0.02 nM daclatasvir; format: functional, Hepacivirus hominis, Huh-7; procedure, shortened: as §2
# Hepatitis C virus [10] = assay: Antiviral activity against Hepatitis C virus genotype 1b Con 1 infected in human HuH7 cells at 20 nM after 72 hrs by luciferase assay in presence of 12 nM simeprevir; format: functional, Hepacivirus hominis, Huh-7; procedure, shortened: as §2
# [11] = Cytotoxicity against human HuH7 cells assessed as cell proliferation by cell titer assay; format: cell-based, Huh-7
# Procedure, shortened: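 Huh-7 cells carrying GT1b Con1 bicistronic replicon seeded at 8000 cells/well; compound added at 0.5% DMSO final, 37°C for 72 h. Proliferation read with CellTiter-Fluor reagent per manufacturer; CC50 fitted from concentration-response, average of at least two independent determinations.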
# Hepatitis C virus [12] = assay: Antiviral activity against Hepatitis C virus genotype 1b Con 1 infected in human HuH7 cells at 40 nM after 72 hrs by luciferase assay in presence of 15 uM clemizole; format: functional, Hepacivirus hominis, Huh-7; procedure, shortened: as §1
# Hepatitis C virus [13] = assay: Antiviral activity against Hepatitis C virus genotype 1b Con 1 infected in human HuH7 cells at 2.5 nM after 72 hrs by luciferase assay in presence of 5 uM clemizole; format: functional, Hepacivirus hominis, Huh-7; procedure, shortened: as §2
# Hepatitis C virus [14] = assay: Antiviral activity against Hepatitis C virus genotype 1b Con 1 infected in human HuH7 cells at 2.5 nM after 72 hrs by luciferase assay in presence of 3 nM simeprevir; format: functional, Hepacivirus hominis, Huh-7; procedure, shortened: as §2
# Hepatitis C virus [15] = assay: Antiviral activity against Hepatitis C virus genotype 1b Con 1 infected in human HuH7 cells at 40 nM after 72 hrs by luciferase assay in presence of 140 nM sofobuvir; format: functional, Hepacivirus hominis, Huh-7; procedure, shortened: as §1
# Hepatitis C virus [16] = assay: Antiviral activity against Hepatitis C virus genotype 1b Con 1 infected in human HuH7 cells at 5 nM after 72 hrs by luciferase assay in presence of 0.02 nM daclatasvir; format: functional, Hepacivirus hominis, Huh-7; procedure, shortened: as §1
# Hepatitis C virus [17] = assay: Antiviral activity against Hepatitis C virus genotype 1b Con 1 infected in human HuH7 cells at 160 nM after 72 hrs by luciferase assay in presence of 60 nM sofobuvir; format: functional, Hepacivirus hominis, Huh-7; procedure, shortened: as §2
# Hepatitis C virus [18] = assay: Antiviral activity against Hepatitis C virus genotype 1b Con 1 infected in human HuH7 cells at 160 nM after 72 hrs by luciferase assay in presence of 0.08 nM daclatasvir; format: functional, Hepacivirus hominis, Huh-7; procedure, shortened: as §2
# Hepatitis C virus [19] = assay: Antiviral activity against Hepatitis C virus genotype 1b Con 1 infected in human HuH7 cells at 40 nM after 72 hrs by luciferase assay in presence of 0.04 nM daclatasvir; format: functional, Hepacivirus hominis, Huh-7; procedure, shortened: as §1
# Hepatitis C virus [20] = assay: Antiviral activity against Hepatitis C virus genotype 1b Con 1 infected in human HuH7 cells at 10 nM after 72 hrs by luciferase assay in presence of 6 nM simeprevir; format: functional, Hepacivirus hominis, Huh-7; procedure, shortened: as §2
# Hepatitis C virus [21] = assay: Antiviral activity against Hepatitis C virus genotype 1b Con 1 infected in human HuH7 cells at 20 nM after 72 hrs by luciferase assay in presence of 60 nM sofobuvir; format: functional, Hepacivirus hominis, Huh-7; procedure, shortened: as §1
# Hepatitis C virus [22] = assay: Antiviral activity against Hepatitis C virus genotype 1b Con 1 infected in human HuH7 cells at 2.5 nM after 72 hrs by luciferase assay in presence of 120 nM sofobuvir; format: functional, Hepacivirus hominis, Huh-7; procedure, shortened: as §2
# Hepatitis C virus [23] = assay: Antiviral activity against Hepatitis C virus genotype 1b Con 1 infected in human HuH7 cells at 20 nM after 72 hrs by luciferase assay in presence of 5 uM clemizole; format: functional, Hepacivirus hominis, Huh-7; procedure, shortened: as §1
# Hepatitis C virus [24] = assay: Antiviral activity against Hepatitis C virus genotype 1b Con 1 infected in human HuH7 cells at 20 nM after 72 hrs by luciferase assay in presence of 0.04 nM daclatasvir; format: functional, Hepacivirus hominis, Huh-7; procedure, shortened: as §2
# Hepatitis C virus [25] = assay: Antiviral activity against Hepatitis C virus genotype 1b Con 1 infected in human HuH7 cells at 5 nM after 72 hrs by luciferase assay in presence of 60 nM sofobuvir; format: functional, Hepacivirus hominis, Huh-7; procedure, shortened: as §1
# Hepatitis C virus [26] = assay: Antiviral activity against Hepatitis C virus genotype 1b Con 1 infected in human HuH7 cells at 20 nM after 72 hrs by luciferase assay in presence of 120 nM sofobuvir; format: functional, Hepacivirus hominis, Huh-7; procedure, shortened: as §2
smiles,measurement,setting,value
O=C(c1nc2scc(C3CC3)n2c1Cl)N1CCN(C2CCCC2)C(=O)C1,CI,Hepatitis C virus [1],0.99
same,CI,Hepatitis C virus [2],0.81
same,CI,Hepatitis C virus [3],0.5
same,EC50,Hepatitis C virus [4],4 nM
same,CI,Hepatitis C virus [5],0.66
same,CI,Hepatitis C virus [6],0.58
same,CI,Hepatitis C virus [7],0.65
same,CI,Hepatitis C virus [8],0.76
same,CI,Hepatitis C virus [9],0.98
same,CI,Hepatitis C virus [10],0.64
same,CC50,[11],> 10000 nM
same,CI,Hepatitis C virus [12],0.94
same,CI,Hepatitis C virus [13],1.22
same,CI,Hepatitis C virus [14],1.26
same,CI,Hepatitis C virus [15],0.57
same,CI,Hepatitis C virus [16],1.21
same,CI,Hepatitis C virus [17],0.58
same,CI,Hepatitis C virus [18],0.42
same,CI,Hepatitis C virus [19],0.54
same,CI,Hepatitis C virus [20],0.54
same,CI,Hepatitis C virus [21],0.78
same,CI,Hepatitis C virus [22],0.9
same,CI,Hepatitis C virus [23],0.94
same,CI,Hepatitis C virus [24],0.69
same,CI,Hepatitis C virus [25],0.85
same,CI,Hepatitis C virus [26],0.63
